The subject of one data set is K562. In words: Growth inhibition of human K562 cells after 24 to 72 hrs by MTT assay. The data set is classed as functional, cell-based. In short, it runs like this:
(§1)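 Leukemic lines in medium with 50 µM β-mercaptoethanol, 25 mM Hepes pH 7.4, antibiotics and 10% heat-inactivated FCS (Daudi 20% FCS; Lucena-1 kept with 60 nM vincristine to maintain MDR phenotype). Cells exposed to compound for 24, 48 or 72 h. Viability by MTT: 3 h at 37 °C, DMSO solubilisation, absorbance at 490 nm.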

For a further data set, the system named is HL-60. In words: Growth inhibition of human HL60 cells after 72 hrs by MTT assay. The data set is classed as functional, cell-based. The note with it: HL-60, 72 h. In short, it runs like this: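 2 × 10⁴ cells/mL seeded in drug-free medium or medium with a range of compound concentrations, 72 h at 37 °C, 5% CO₂. MTT read-out: 3 h incubation, formazan dissolved in DMSO, A490. IC50 = concentration inhibiting growth by 50%. Mean of three independent experiments, triplicate wells.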

Data set [1] in a line: Growth inhibition of human K562-Lucena 1 cells after 24 to 72 hrs by MTT assay. It is filed as functional. A digest of the protocol: as §1
The subject of the next data set is Raji. In words: Growth inhibition of human Raji cells after 24 to 72 hrs by MTT assay. It is filed as functional, cell-based. A digest of the protocol:
as §1

For another data set, the system named is Jurkat. In words: Growth inhibition of human Jurkat cells after 24 to 72 hrs by MTT assay. The data set is classed as functional, cell-based. A digest of the protocol:
as §1

The test system of a further data set is Daudi. In words: Growth inhibition of human Daudi cells after 24 to 72 hrs by MTT assay. It is filed as functional, cell-based. In short, it runs like this: as §1
The subject of data set [2] is PBMC. In words: Growth inhibition of phytohemagglutinin-activated human PBMC cells after 24 to 72 hrs by MTT assay. The data set is classed as cell-based.
The next data set has as its system A549. In words: Growth inhibition of human A549 cells after 72 hrs by MTT assay. The data set is classed as functional, cell-based. Particulars: A549, 72 h. A digest of the protocol:
(§2)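 Adherent lung cancer cells allowed to attach 24 h, then exposed to compound. 2 × 10⁴ cells/mL in drug-free or compound-containing medium, 72 h at 37 °C, 5% CO₂. MTT added, 3 h at 37 °C, formazan dissolved in DMSO, absorbance at 490 nm. IC50 from three independent experiments, each concentration in triplicate.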

The next data set deals with NCI-H460. In words: Growth inhibition of human H460 cells after 72 hrs by MTT assay. The data set is classed as functional, cell-based. Particulars: NCI-H460, 72 h. A digest of the protocol:
as §2

The nature of data set [3]: Growth inhibition of human GLC4 cells after 72 hrs by MTT assay. The data set is classed as functional, cell-based. The note with it: GLC4, 72 h. In short, it runs like this: as §2
Data set [4] relates to PBMC. In words: Antiinflammatory activity in human PBMC assessed reduction of LPS-stimulated TNFalpha production at 25 uM after 2 hrs by ELISA. The data set is classed as functional, cell-based. A digest of the protocol:
(§3)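 PBMC at 10⁶ cells/mL stimulated with 2 µg/mL E. coli 055:B5 LPS for 2 h at 37 °C, 5% CO₂, co-incubated with vehicle (0.5% DMSO in RPMI 1640) or compound at several concentrations. TNF-α measured in supernatants. Three experiments, mean ± SEM.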

For data set [5], the system named is PBMC. In words: Antiinflammatory activity in human PBMC assessed inhibition of LPS-stimulated TNFalpha production at 100 uM after 2 hrs by ELISA. It is filed as functional. In short, it runs like this: as §3
Data set [6] in a line: Toxicity in LPS-stimulated human PBMC cells assessed as cell viability at 100 uM. The data set is classed as cell-based.

Calls of active or inactive are those of the source. The rule behind the calls is not given here.

As to `O=C1C2=C(C(=O)c3ccccc31)[C@H]1Oc3ccccc3[C@H]1CO2` [PTEROCARPANQUINONE], the half-inhibitory concentration (IC50) with K562 came to 1.67 µM; with HL-60, 2 µM; in [1], 2.75 µM; in the data set on Raji it was 3.32 µM; with Jurkat it was 6.77 µM; with Daudi it was 3.1 µM. The IC50 in the data set with PBMC [2] was over 20 µM; with A549, 11.2 µM; in the data set on NCI-H460, 12.9 µM; in [3], 5.17 µM. Also, in the data set on PBMC [4], the inhibition entry was “Active”. Besides, in the data set with PBMC [5], the inhibition at 100 µM worked out at 100%. For the same molecule, the viability at 100 µM in data set [6] is over 70%.
For the molecule `O=C1C2=C(C(=O)c3ccccc31)[C@H]1Oc3ccc(Br)cc3[C@H]1CO2` (racemic), the IC50 with K562 amounted to 5.7 µM; with HL-60 it was 4.87 µM.
For `O=C1C2=C(OC[C@@H]3c4cc5c(cc4O[C@H]23)OCO5)C(=O)c2c1ccc(O)c2O`, the IC50 is 2.95 µM in the data set with K562 and 2.1 µM in the data set with HL-60.
Take `CO[C@@]12[C@H](COC(N)=O)C3=C(C(=O)C(C)=C(N)C3=O)N1C[C@@H]1N[C@@H]12` [MITOMYCIN]: the 50% inhibitory concentration (IC50) in the data set with K562 was determined as 0.47 µM; in data set [1] it was 2.75 µM; in the data set with Daudi, 0.45 µM; with PBMC [2], 4.03 µM.
Turning to `O=C1C2=C(C(=O)c3ccccc31)[C@H]1Oc3ccc([N+](=O)[O-])cc3[C@H]1CO2` (racemic), the IC50 in the data set with K562 was 3.48 µM; in the data set with HL-60, 0.4 µM.
Take `COc1cc2c(cc1O)[C@H]1COC3=C(C(=O)c4ccccc4C3=O)[C@H]1O2` (racemic): the half-inhibitory concentration (IC50) in the data set on K562 was 2.18 µM. This lies in the single-digit micromolar range.
On to `O=C1C2=C(C(=O)c3ccccc31)[C@H]1Oc3ccc(Cl)cc3[C@H]1CO2` (racemic), for which the half-maximal inhibitory concentration (IC50) in the data set on K562 came to 6.77 µM; in the data set on HL-60, 4.87 µM.

Values taken from ChEMBL document CHEMBL1156927, “New pterocarpanquinones: synthesis, antineoplasic activity on cultured human malignant cell lines and TNF-alpha modulation in human PBMC cells” (Bioorg Med Chem, 2010).
